Here are results for six compounds from ChEMBL document CHEMBL1129514 (J Med Chem, 1996).

Several values for one entry are separate records, joined by “and”; a condition that tells them apart may be missing. Equal entries are not always repeated.

The target of assay [1] is T1, 5-hydroxytryptamine receptor 1A (Rattus norvegicus, UniProt P19327).
T1 sequence (P19327 whole entry): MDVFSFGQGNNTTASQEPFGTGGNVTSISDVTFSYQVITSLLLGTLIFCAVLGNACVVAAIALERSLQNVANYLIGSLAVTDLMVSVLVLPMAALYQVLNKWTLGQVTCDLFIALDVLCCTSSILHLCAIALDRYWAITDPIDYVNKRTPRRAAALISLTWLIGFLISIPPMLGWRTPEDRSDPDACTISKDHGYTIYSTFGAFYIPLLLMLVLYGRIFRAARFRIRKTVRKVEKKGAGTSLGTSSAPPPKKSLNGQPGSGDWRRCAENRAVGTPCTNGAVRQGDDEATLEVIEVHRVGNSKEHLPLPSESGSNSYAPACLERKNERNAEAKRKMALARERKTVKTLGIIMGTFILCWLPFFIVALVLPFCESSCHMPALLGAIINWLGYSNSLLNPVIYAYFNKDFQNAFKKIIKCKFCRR
The assay is described as follows: Binding affinity towards 5-hydroxytryptamine 1A receptor in the rat brain (hippocampus) using [3H]8-OH-DPAT. The format is tissue-based. Summed up:
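Rat hippocampal membranes; competition binding against [3H]-8-OH-DPAT (190 Ci/mmol) using 10-14 drug concentrations, each run in triplicate. Ki derived from at least three independent competition experiments. Remaining conditions follow a previously published procedure.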

Assay [2] concerns Rattus norvegicus. Description: Compound was tested for the induction of lower lip retraction in rats at a dose of 1.25 mg/kg. It counts as functional. The essentials: (§1)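 Male Wistar rats (220-260 g), compound ip as fresh aqueous solution, 6-8 animals/dose, each used once. Rats caged individually; lower lip retraction scored at 15, 30 and 45 min post-injection: 0 incisors not visible, 0.5 partly, 1 completely visible. Mean ± SEM score; Dunnett's test vs vehicle.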

Assay [3] relates to Rattus norvegicus. Description: Compound was tested for the induction of lower lip retraction in rats at a dose of 2.5 mg/kg. The format is functional. Summed up:
as §1

Assay [4] relates to Rattus norvegicus. Description: Compound was tested for the induction of lower lip retraction in rats at a dose of 5 mg/kg. The format is functional. Summed up:
as §1

Assay [5] deals with Rattus norvegicus. Description: Compound was tested for the induction of behavioral syndrome(flat body posture) in rats at a dose of 10 mg/kg. The format is functional. Summed up: (§2)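 Male Wistar rats (220-260 g), reserpine 1 mg/kg sc 18 h before test; compound as fresh aqueous solution ip, rats placed in cages 5 min beforehand. 45-s observation sessions began 3 min after injection, repeated every 3 min over five periods; forepaw treading and flat body posture scored 0 (absent) to 3 (intense). 6-8 rats/dose; mean ± SEM, Dunnett's test.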

Assay [6] relates to Rattus norvegicus. Description: Compound was tested for the induction of behavioral syndrome(flat body posture) in rats at a dose of 5 mg/kg. It counts as functional. Summed up: as §2
The subject of assay [7] is Rattus norvegicus. The assay is described as follows: Compound was tested for the induction of behavioral syndrome (forepaw treading) in rats at a dose of 10 mg/kg. The format is functional. The essentials:
as §2

Assay [8] has as its system Rattus norvegicus. Description: Compound was tested for the induction of behavioral syndrome (forepaw treading) in rats at a dose of 5 mg/kg. The format is functional. The essentials:
as §2

Assay [9] concerns Rattus norvegicus. Description: Effect on the 8-OH-DPAT-Induced Behavior(flat body posture) in Reserpine Pretreated Rats at a dose of 10 mg/kg. It counts as functional. The essentials: (§3)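 Reserpinized male Wistar rats (reserpine 1 mg/kg sc, 18 h prior); compound ip 15 min before 8-OH-DPAT 5 mg/kg ip, fresh aqueous solutions. Observations began 3 min after 8-OH-DPAT, repeated every 3 min for 15 min; flat body posture ranked 0-3. 6-8 rats/dose; mean ± SEM, Dunnett's test vs vehicle + 8-OH-DPAT.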

Assay [10] relates to Rattus norvegicus. Description: Effect on the 8-OH-DPAT-Induced Behavior(flat body posture) in Reserpine Pretreated Rats at a dose of 5 mg/kg. The format is functional. Summed up: as §3

`c1ccc2c(c1)CCNC2` [1,2,3,4-TETRAHYDROISOQUINOLINE]: the inhibition constant (Ki) in [1] is over 50 µM.

Take `O=C1CC2(CCCC2)CC(=O)N1CCN1CCc2ccccc2C1`: the inhibition constant (Ki) in assay [1] turned out to be 1.33 µM.

In assay [1], `O=C1c2ccccc2C(=O)N1CCN1CCc2ccccc2C1` yielded a Ki of 41.3 µM.

For the compound `O=C1c2ccccc2C(=O)N1CCCCN1CCc2ccccc2C1`, in [1], affinity was put at a Ki of 0.14 µM.

In assay [1], `O=C1CC2(CCCC2)CC(=O)N1CCCCN1CCc2ccccc2C1` yielded a Ki of 0.005 µM. In addition, the LLR score in the assay on Rattus norvegicus [2] stood at 1.2; in the assay with Rattus norvegicus [3], 1.9; in the assay with Rattus norvegicus [4] it was 2.5. The Behavioral score in the assay with Rattus norvegicus [5] was 11; with Rattus norvegicus [6], 7.8; in the assay with Rattus norvegicus [7], 2.7; with Rattus norvegicus [8] it was 2; with Rattus norvegicus [9], 13.7 and 7.8; in the assay on Rattus norvegicus [10] it was 14.5 and 8.9.

For the compound `O=C1CC2(CCCC2)CC(=O)N1CCCCN1CCN(c2ncccn2)CC1` [BUSPIRONE], the LLR score with Rattus norvegicus [2] is recorded as 1.6; in the assay on Rattus norvegicus [3], 2.3; in the assay on Rattus norvegicus [4] it was 2.4. The Behavioral score is 6.4 with Rattus norvegicus [5]; 6.8 in the assay with Rattus norvegicus [6]; 0.6 in the assay on Rattus norvegicus [7]; 0.2 in the assay with Rattus norvegicus [8]; 9.5 and 3.7 in the assay with Rattus norvegicus [9]; 14.3 and 5 in the assay with Rattus norvegicus [10].

By Ki is commonly meant the dissociation constant of the complex between target and ligand, obtained from inhibition or displacement. Read a low Ki as higher affinity.
